From ChEMBL document CHEMBL5143753, “Pyrimido[5,4-d]pyrimidine-Based Compounds as a Novel Class of Antitrypanosomal and Antileishmanial Agents” (ACS Med Chem Lett, 2022)

How the values were obtained:
[1] = Selectivity index, ratio of CC50 for human THP1 cells to IC50 for antitrypanosomal activity against Trypanosoma brucei brucei Lister 427 bloodstream forms; assay type: toxicity; conditions: read-out: Ratio CC50/IC50
Outline: (§1)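 Selectivity index was calculated as THP1 CC50 divided by parasite IC50.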

[2] = test system: Trypanosoma brucei brucei; test: Antitrypanosomal activity against Trypanosoma brucei brucei Lister 427 bloodstream forms incubated for 72 hrs by resazurin based assay; assay type: functional, organism-based; conditions: for IC50: Lister 427, 72 h; for IC90: Lister 427, time 72 hrs
Outline: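 T. brucei was screened first at 10 μM, with pentamidine as the reference and internal control. IC50 was determined when growth inhibition was above 50%, reported with a 95% confidence interval for the mean curve of the independent assays.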

[3] = Cytotoxicity in human THP-1 cells assessed as reduction in cell viability incubated for 48 hrs hrs by MTT assay; assay type: toxicity, cell-based
Leishmania infantum = test: Antileishmanial activity against luciferase-expressing Leishmania infantum (MHOM/MA/67/ITMAP-263) axenic amastigotes incubated for 72 hrs by resazurin based assay relative to control; assay type: functional, organism-based; conditions: MHOM/MA/67/ITMAP-263, 72 h, in the assay text read “promastigotes” for “axenic amastigotes”
[4] = Selectivity index, ratio of CC50 for human THP1 cells to IC50 for Antileishmanial activity against luciferase-expressing Leishmania infantum (MHOM/MA/67/ITMAP-263) axenic amastigotes incubated for 72 hrs by resazurin based assay relative to control; assay type: toxicity; conditions: in the assay text read “promastigotes” for “axenic amastigotes”, read-out: Ratio CC50/IC50; outline: as §1

Structure (SMILES)	selectivity ratio [1]	IC50 [2]	IC90 [2]	CC50 at 48 h [3]	IC50 (Leishmania infantum)	selectivity ratio at 72 h [4]
COc1ccc(/C=N/Nc2ncnc3c(Nc4ccc(OCCCO)cc4)ncnc23)cc1OC	6	8.59 µM	25.5 µM	50 µM	–	–
COc1cc(/C=N/Nc2ncnc3c(Nc4cccc(OCCCO)c4)ncnc23)cc(OC)c1O	4	6.06 µM	18.1 µM	50 µM	–	–
NNc1ncnc2c(Nc3ccc(OCCCO)cc3)ncnc12	> 33	3.03 µM	35.8 µM	> 100 µM	–	–
OCCCOc1cccc(Nc2ncnc3c(N/N=C/c4ccc(O)cc4)ncnc23)c1	8	6.18 µM	21.2 µM	50 µM	–	–
NNc1ncnc2c(Nc3cccc(OCc4ccncc4)c3)ncnc12	> 107	0.94 µM	1.24 µM	> 100 µM	3130 nM	> 32
COc1cc(/C=N/Nc2ncnc3c(Nc4cccc(OCCCO)c4)ncnc23)cc(OC)c1OC	8	6.12 µM	17.6 µM	50 µM	–	–
COc1ccc(/C=N/Nc2ncnc3c(Nc4ccc(OCCCO)cc4)ncnc23)cc1O	19	2.6 µM	8.73 µM	50 µM	–	–
COc1ccc(/C=N/Nc2ncnc3c(Nc4cccc(OCCCO)c4)ncnc23)cc1O	8	6.57 µM	18.7 µM	50 µM	–	–
NNc1ncnc2c(Nc3cccc(OCCCO)c3)ncnc12	> 10	9.89 µM	24.1 µM	> 100 µM	–	–
CCCCCCCCCCCCCCCCOP(=O)([O-])OCC[N+](C)(C)C [MILTEFOSINE]	–	–	–	30.9 µM	2210 nM	1.3
COc1cc(/C=N/Nc2ncnc3c(Nc4ccc(OCCCO)cc4)ncnc23)cc(OC)c1O	4	12.4 µM	255 µM	50 µM	–	–
COc1cc(/C=N/Nc2ncnc3c(Nc4ccc(OCCCO)cc4)ncnc23)ccc1O	14	3.76 µM	9.22 µM	50 µM	–	–
OCCCOc1cccc(Nc2ncnc3c(N/N=C/c4ccc(O)c(O)c4)ncnc23)c1	4	2.29 µM	5.67 µM	25 µM	–	–
OCCCOc1ccc(Nc2ncnc3c(N/N=C/c4ccc(O)cc4)ncnc23)cc1	3	12.9 µM	88.3 µM	50 µM	–	–
COc1ccc(/C=N/Nc2ncnc3c(Nc4cccc(OCCCO)c4)ncnc23)cc1OC	> 37	2.72 µM	8.17 µM	> 100 µM	–	–
OCCCOc1cccc(Nc2ncnc3c(N/N=C/c4cc(O)c(O)c(O)c4)ncnc23)c1	15	3.26 µM	14.5 µM	50 µM	–	–
Oc1ccc(/C=N/Nc2ncnc3c(Nc4cccc(OCc5ccncc5)c4)ncnc23)cc1O	> 58	1.73 µM	1.75 µM	> 100 µM	–	–
N=C(N)c1ccc(OCCCCCOc2ccc(C(=N)N)cc2)cc1 [PENTAMIDINE]	12800	0.00405 µM	–	51.8 µM	–	–
COc1cc(/C=N/Nc2ncnc3c(Nc4ccc(OCCCO)cc4)ncnc23)cc(OC)c1OC	> 30	3.32 µM	37.7 µM	> 100 µM	–	–
OCCCOc1ccc(Nc2ncnc3c(N/N=C/c4cc(O)c(O)c(O)c4)ncnc23)cc1	> 14	6.95 µM	20.5 µM	> 100 µM	–	–
COc1cc(/C=N/Nc2ncnc3c(Nc4cccc(OCCCO)c4)ncnc23)ccc1O	1	13.4 µM	44.9 µM	25 µM	–	–
Oc1cc(/C=N/Nc2ncnc3c(Nc4cccc(OCc5ccncc5)c4)ncnc23)cc(O)c1O	> 26	3.88 µM	8.36 µM	> 100 µM	–	–
OCCCOc1ccc(Nc2ncnc3c(N/N=C/c4ccc(O)c(O)c4)ncnc23)cc1	5	1.9 µM	2.07 µM	25 µM	–	–
COc1cc(/C=N/Nc2ncnc3c(Nc4cccc(OCc5ccncc5)c4)ncnc23)cc(OC)c1O	> 29	3.41 µM	37.2 µM	> 100 µM	–	–
